Rows were chosen to be rich in hits. Some 2.2% of all compounds tested hit in one or more screens of this group.
Wee1 stabilizer: human Wee1 degradation inhibition, primary screen | P30291 | HeLa Luc-Wee1K328M stability, luciferase luminescence; 100% = proteasome inhibitor MG132 effect | reporter increase, % at 5 µM | 220,000 tested, 1.2% active;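 active = activation above the mean of all tested compounds plus 3 SD, set per screening run, cut at about 8.8% in these data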;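 also: cells exposed to compound for 20 h before luminescence read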
Target sequence (P30291 whole entry K328M): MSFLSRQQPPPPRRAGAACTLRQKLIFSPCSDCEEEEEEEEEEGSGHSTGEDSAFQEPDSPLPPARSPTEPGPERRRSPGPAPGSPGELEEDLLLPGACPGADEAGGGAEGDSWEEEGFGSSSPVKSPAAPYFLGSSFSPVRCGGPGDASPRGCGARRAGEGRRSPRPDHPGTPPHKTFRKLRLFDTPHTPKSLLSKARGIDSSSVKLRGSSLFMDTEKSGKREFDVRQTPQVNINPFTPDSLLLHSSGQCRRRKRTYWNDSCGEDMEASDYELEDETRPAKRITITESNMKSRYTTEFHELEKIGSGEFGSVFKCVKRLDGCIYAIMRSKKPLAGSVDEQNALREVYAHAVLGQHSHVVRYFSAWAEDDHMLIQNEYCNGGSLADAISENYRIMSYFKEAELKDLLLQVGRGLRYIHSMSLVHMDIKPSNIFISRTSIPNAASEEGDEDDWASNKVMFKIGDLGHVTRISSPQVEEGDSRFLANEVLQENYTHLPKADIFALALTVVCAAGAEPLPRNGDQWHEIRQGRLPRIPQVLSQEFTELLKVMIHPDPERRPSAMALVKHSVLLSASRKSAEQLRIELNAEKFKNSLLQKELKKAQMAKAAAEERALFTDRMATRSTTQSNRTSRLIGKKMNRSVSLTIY
PKD1 inh: blocks activity of human protein kinase D1; PKD1 kinase fluorescence polarization assay; inhibition, % (concentration not given with the values); 200,000 tested, 0.056% active; AID 797; in the data active = inhibition above about 50%
FLuc stim CS: firefly luciferase counter-screen for stimulation assays; P08659; ATPlite luciferase biochemical, luminescence, 10 min; 0 = ATP-free wells, 1 = DMSO control; activation factor at 10 µM; 200,000 tested, under 10 active;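 active = luciferase activation factor, scaled between plate controls, of at least 2 with compound at 10 µM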
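Assay system: Luciferase/luciferin detection reagent, cell-free biochemical luciferase assay / Also added: ATP substrate / Schedule: 10 min at ambient temperature / Measured by: luminescence measurement of luciferase light output / Benchmarks: low control with PBS replacing ATP, high control enzyme plus ATP without compound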
FLuc inhib CS: inhibits firefly luciferase, flagging false hits in luciferase inhibition screens; P08659; ATPLite firefly luciferase biochemical luminescence, 10 min; inhibition, % at 10 µM; 200,000 tested, 1.5% active;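 active = inhibition above about 50% when tested at 10 µM, limit read from the data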
TRAIL sens C8: sensitizes caspase-8 expressing cells to TRAIL; AID 624354; 360,000 tested, 1% active; inhibition (viability loss, TRAIL sensitization), % at 10 µM; NB7+C8 cells + TRAIL, ATPlite viability luminescence;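 active = compounds causing at least 50% loss of cell viability in the single-dose screen, relative to plate controls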
PPC-1+TRAIL kill: compounds killing PPC-1 cancer cells with TRAIL present (potentiator screen, no TRAIL-free arm); PPC-1 cells + TRAIL, ATPLite viability luminescence; cell killing (% activity), % at 4 µM or 5 µM; 220,000 tested, 0.41% active; AID 1443;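 active = cell killing above 50% in the first pass at 4 µM, then a duplicate retest at 5 µM averaging 50% or more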
Hits are given with their value; - = inactive; . = no result given.

SMILES	Wee1 stabilizer	PKD1 inh	FLuc stim CS	FLuc inhib CS	TRAIL sens C8	PPC-1+TRAIL kill
COc1ccc(-n2nnnc2CNC(=O)C2CC(=O)N(c3ccc(Cl)cc3)C2)cc1 (stereo not given)	.	.	.	.	-	.
CCc1ccc(C2C(=O)c3ccccc3C2=O)cc1	.	.	.	.	-	.
Cc1cccc(N/C(N)=N/c2nc(C)cc(=O)[nH]2)c1	-	-	-	-	-	-
COc1cccc2sc(N(C)c3ccccc3)nc12	-	-	-	85	60	-
O=C(Nc1cccs1)Nc1ccc(F)cc1F	9.0	-	-	-	-	-
COc1ccc(C2C(C(C)=O)=C(O)C(=O)N2c2ccc(F)cc2)cc1 (stereo not given)	.	.	.	.	-	.
CCOc1cc(/C=N\NC(=O)c2ccc(NC(=O)C(C)(C)C)cc2)ccc1OC(=O)c1cccc(C)c1	-	-	-	-	59	-
O=C(Nc1ccc2c(c1)OCO2)c1cccs1	-	-	-	-	-	-
O=C(CC(Nc1ccccc1)C(=O)O)c1ccccc1 (stereo not given)	.	.	-	78	-	-
CN(Cc1ccccc1)C(=O)C1CCN(S(=O)(=O)c2ccc3nc4c(c(C(=O)O)c3c2)CCCC4)CC1	.	.	.	.	-	.
Cc1ccc(C(=O)/C=C/Nc2cccc([N+](=O)[O-])c2)o1	-	-	-	62	-	-
O=C(Nc1ccc(CN2CCOCC2)cc1)c1cc2ccccn2n1	-	-	-	78.5	-	-
Cc1ccc(C)c(NC(=S)NNC(=O)c2csc3c2CCCC3)c1	-	-	-	-	-	-
O=C(O)COc1ccccc1/C=N/NC(=O)c1cc2ccccc2cc1O	-	.	.	.	-	-
Cc1ccc(-n2cc(C(=O)c3ccccc3O)cn2)cc1	-	-	-	68	60	-
COc1cc2nc(N(CCCN(C)C)C(=O)c3ccc(S(=O)(=O)N4CCc5ccccc5C4)cc3)sc2cc1OC	.	.	.	.	-	.
c1ccc(-c2nnc(NC3=NCCC3)o2)cc1	-	-	-	66.1	-	-
COc1cccc(/C=C2\SC(=S)N(CCCC(=O)N(CCO)c3ccccc3)C2=O)c1	.	.	.	.	60.8	.
CN(C)c1ccc(N=Nc2ccccc2C(=O)OCC(=O)N2CCCC2)cc1	-	-	-	70	-	-
CC/C(=N\NC(=O)c1ccc(N2CCCC2=O)cc1)c1ccccc1	.	.	.	.	-	.
O=C(CCCN1C(=O)/C(=C\c2cccs2)SC1=S)NNC(=O)c1cccnc1	10.4	-	-	-	-	-
Cn1c(N)c(C(=O)COC(=O)C2=NNC(=O)CC2)c(=O)n(C)c1=O	-	.	.	.	-	-
Cc1ccc(-c2cn(-c3ccccc3)c(SCC(=O)NC3CCS(=O)(=O)C3)n2)cc1C (stereo not given)	-	-	-	-	-	-
N=c1ccn2c(n1)O[C@H]1[C@@H](CO)[C@H](O)O[C@H]12	.	.	.	.	-	.
O=C1CC(Cc2ccccc2)C(=O)N1Cc1ccco1 (stereo not given)	-	-	-	87	-	-
SMILES	Wee1 stabilizer	PKD1 inh	FLuc stim CS	FLuc inhib CS	TRAIL sens C8	PPC-1+TRAIL kill
Cc1cccc(C)c1NC(=O)c1cccc(COc2cc(Cl)ccc2Cl)c1	9.0	-	-	-	-	-
COc1ccc(OC)c(C2SCCN2S(C)(=O)=O)c1 (stereo not given)	-	-	-	-	-	-
O=C(Nc1ccccc1C(=O)N/N=C/c1ccccc1)c1ccco1	.	.	.	.	-	.
COc1ccc(-c2cc3c(=O)n(CC(=O)NCc4ccc(Cl)cc4)ncn3n2)cc1	.	.	.	.	-	.
CS(=O)(=O)c1nc(-c2ccc(Br)cc2)cc(-c2ccccc2)c1C#N	-	-	-	-	88	-
COc1cc(OC)cc(C(=O)NCCOC23CC4CC(CC(C4)C2)C3)c1	9.4	-	-	-	-	-
O=C(O)Cc1csc(-c2cccc(F)c2)n1	-	-	-	-	-	-
COc1ccc(C(=O)Nc2ccc(C(=O)Nc3cccnc3)cc2)cc1	.	.	.	.	-	.
COc1ccccc1Cn1c(/C=C/c2ccccc2)nc2ccccc21	-	-	-	-	-	-
CCn1c2ccccc2c2cc(N=C3SC(CC(=O)Nc4ccccc4)C(=O)N3C)ccc21 (stereo not given)	17	-	-	-	-	-
OC(Cc1cccnc1)c1ccccc1 (stereo not given)	.	.	.	.	-	.
CCNC(=O)CSc1nc(-c2ccc(F)cc2)cs1	-	-	-	-	-	-
O=C(c1cccs1)N1CCc2ccccc21	-	-	-	-	-	-
Cc1ccc(NC(=O)N2CCCc3ccccc32)cc1	-	-	-	-	-	-
O=c1cc(-c2ccc(O)c(O)c2)oc2ccc3ccccc3c12	.	.	.	.	74.4	.
CSc1ccccc1C(=O)OCC(=O)N1CCCCCC1	.	.	.	.	-	.
C[C@H](NC(=O)C1CCN(S(=O)(=O)c2ccccc2)CC1)C(=O)NCc1ccccn1	.	.	.	.	-	.
CCCCP(=O)(CCCC)Cc1ccccc1O	9.4	-	-	-	-	-
CN(NC(=O)c1cccc(Cl)c1)c1nc(-c2ccccc2)nnc1C(F)(F)F	-	-	-	-	52.6	-
FC(F)(F)c1cc(CCN2CCNC[C@@H]2CC2CCCCC2)cc(C(F)(F)F)c1	.	.	.	.	67	.
CCOC(=O)c1c(C)nc2c(c1-c1cc(OC)ccc1OC)C(=O)c1ccccc1-2	-	-	-	-	68	-
Cc1ccc2nc(-c3ccc(O)cc3)oc2c1	.	.	.	.	79	.
O=C(Nc1ccc(Cl)cc1)Nc1cccc(C(=O)O)c1	-	-	-	76	65	-
O=C(C[C@@H]1C/C=C/CC[C@H](Cc2ccc(F)cc2)C(=O)OC[C@@H](Cc2ccccc2)NC1=O)N[C@H](CO)Cc1ccccc1	.	.	.	.	76.8	.
CCCc1cc(=O)n2c([nH]c3ccccc32)c1C#N	-	-	-	66	-	-
SMILES	Wee1 stabilizer	PKD1 inh	FLuc stim CS	FLuc inhib CS	TRAIL sens C8	PPC-1+TRAIL kill
CCOC(=O)C1CCN(c2ccc(-c3cccs3)nn2)CC1	.	.	.	.	-	.
CCCN(C(=O)Cn1nc(C)c([N+](=O)[O-])c1C)c1c(N)n(Cc2ccccc2)c(=O)[nH]c1=O	.	.	.	.	-	.
Cc1ccc(C(=O)ONc2ccc(N=O)cc2)cc1	-	-	-	96.8	-	-
O=C1CCC(=O)N1c1nc2nc(-c3ccccc3)cc(=O)n2[nH]1	-	-	-	-	-	-
CC(=O)Oc1ccccc1C(=O)C=Cc1cccc([N+](=O)[O-])c1	.	.	.	.	64.8	.
CCOc1ccc(N=Cc2c(C)[nH]n(-c3nc4ccccc4[nH]3)c2=O)cc1	-	-	-	69.5	86.8	73.9
COc1ccc(-c2cc3ccccc3c(=O)o2)cc1	.	.	.	.	53	.
O=C(COc1ccc2ccccc2c1)Nc1nccs1	-	-	-	83.8	56.8	-
Cc1cc(/C=C(/C#N)C(=O)Nc2ccccc2)c(C)n1-c1cccnc1	-	-	-	50	-	-
c1ccc(N2CCN(c3nnnn3-c3ccccc3)CC2)cc1	9.4	-	-	-	-	-
